In ChEMBL document CHEMBL1150215, “Strychnogucines A and B, two new antiplasmodial bisindole alkaloids from Strychnos icaja” (J Nat Prod, 2001):

What was measured:
Plasmodium falciparum [1] = experiment: Antiplasmodial activity against chloroquine-sensitive Plasmodium falciparum F32-Tanzania by [3H]hypoxanthine uptake; type: functional, organism-based
Outline: (§1)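 Asexual erythrocytic stages kept in continuous in vitro culture (Trager and Jensen method). Eight 4-fold dilutions per sample, final concentrations 20 μg/mL down to 0.0012 μg/mL, each tested in duplicate. Growth read as [³H]hypoxanthine incorporation (Desjardins method, Mirovsky modification).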

Plasmodium falciparum [2] = experiment: Antiplasmodial activity against chloroquine-sensitive Plasmodium falciparum FCA 20 Ghana by [3H]hypoxanthine uptake; type: functional, organism-based
Outline: as §1, with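 “modification). Results given as mean ± standard deviation; differences assessed by Student's t-test, p ≤ 0.05.” for “modification).”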

[3] = Selectivity index, ratio of IC50 for human WI38 cells to IC50 for chloroquine-sensitive Plasmodium falciparum FCA 20 Ghana; type: toxicity, cell-based, WI-38; conditions: WI38 cells versus Plasmodium falciparum FCA 20 Ghana, read-out: Ratio IC50
Outline: (§2)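 SI is cytotoxicity IC50 divided by antiplasmodial IC50. Cytotoxicity was measured on cultured KB cancer cells or WI38 human fibroblasts in microplates by WST-1 tetrazolium colorimetric assay, with emetine and usambarensine as references.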

[4] = Cytotoxicity against human WI38 cells by WST1 assay; type: cell-based; conditions: WI-38
Outline: (§3)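 Cells grown as in earlier work and exposed to samples in 96-well microplates. Viability read by colorimetric assay with the tetrazolium salt WST-1. Emetine and usambarensine base run as reference compounds. Results given as IC50 in μM.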

Plasmodium falciparum [5] = experiment: Antiplasmodial activity against chloroquine-resistant Plasmodium falciparum W2 Indochina by [3H]hypoxanthine uptake; type: functional, organism-based
Outline: (§4)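 Continuous asexual erythrocytic P. falciparum culture (Trager and Jensen). Samples tested as eight 4-fold dilutions, final 20 µg/mL down to 0.0012 µg/mL, in duplicate. Growth read by [3H]hypoxanthine incorporation (Desjardins method, Mirovsky modification). IC50 given as mean ± standard deviation. Differences were tested by Student's t-test at p ≤ 0.05.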

[6] = Selectivity index, ratio of IC50 for human WI38 cells to IC50 for chloroquine-resistant Plasmodium falciparum W2 Indochina; type: toxicity, cell-based, WI-38; conditions: WI38 cells versus Plasmodium falciparum W2 Indochina, read-out: Ratio IC50; outline: as §2
Plasmodium falciparum [7] = experiment: Antiplasmodial activity against chloroquine-resistant Plasmodium falciparum PFB Brazil by [3H]hypoxanthine uptake; type: functional, organism-based; outline: as §4
KB = experiment: Cytotoxicity against human KB cells by WST1 assay; type: cell-based; outline: as §3
[8] = Selectivity index, ratio of IC50 for human KB cells to IC50 for chloroquine-sensitive Plasmodium falciparum FCA 20 Ghana; type: toxicity, cell-based; conditions: KB cells versus Plasmodium falciparum FCA 20 Ghana, read-out: Ratio IC50; outline: as §2
[9] = Selectivity index, ratio of IC50 for human KB cells to IC50 for chloroquine-resistant Plasmodium falciparum W2 Indochina; type: toxicity, cell-based; conditions: KB cells versus Plasmodium falciparum W2 Indochina, read-out: Ratio IC50; outline: as §2

| SMILES | IC50 (Plasmodium falciparum [1]) | IC90 (Plasmodium falciparum [1]) | IC90 (Plasmodium falciparum [2]) | selectivity ratio [3] | IC50 [4] | IC90 (Plasmodium falciparum [5]) | selectivity ratio [6] | IC50 (Plasmodium falciparum [7]) | IC90 (Plasmodium falciparum [7]) | IC50 (KB) | selectivity ratio [8] | selectivity ratio [9] | IC50 (Plasmodium falciparum [2]) |
| --- | --- | --- | --- | --- | --- | --- | --- | --- | --- | --- | --- | --- | --- |
| C/C=C1/CN2[C@@H](C3=C[C@@H]4[C@@H]5N(C3=O)c3ccccc3[C@@]53CCN5C/C(=C/CO)[C@@H]4C[C@H]53)C[C@@]34c5ccccc5N5C(=O)CC=C([C@H]1C[C@H]23)[C@H]54 | 1.26 µM | 5.35 µM | 4.35 µM | 19.8 | 16.8 µM | 1.35 µM | 120 | 0.431 µM | 1.64 µM | 16.2 µM | 19.1 | 116 |  |
| CCN(CC)CCCC(C)Nc1ccnc2cc(Cl)ccc12 (stereo unspecified) [CHLOROQUINE] |  | 0.063 µM | 0.119 µM |  |  | 1.75 µM |  |  | 1.54 µM |  |  |  |  |
| CC[C@H]1CN2CCc3cc(OC)c(OC)cc3[C@@H]2C[C@@H]1C[C@H]1NCCc2cc(OC)c(OC)cc21 [EMETINE] |  |  |  |  |  |  |  |  |  | 0.056 µM |  |  |  |
| C/C=C1/CN2[C@@H](C3=C[C@@H]4[C@@H]5N(C3=O)c3ccccc3[C@@]53CCN5C/C(=C/C)[C@@H]4C[C@H]53)C[C@@]34c5ccccc5N5C(=O)CC=C([C@H]1C[C@H]23)[C@H]54 [ISOSUNGUCINE] |  |  | 7.06 µM | 7 | 9.2 µM | 1.72 µM | 34.7 |  |  | 9 µM | 6.8 | 34 |  |
| OC(c1cc(C(F)(F)F)nc2c(C(F)(F)F)cccc12)C1CCCCN1 (stereo unspecified) [MEFLOQUINE] |  | 0.354 µM |  |  |  |  |  | 0.002 µM | 0.006 µM |  |  |  |  |
| C=C[C@H]1CN2CC[C@H]1C[C@H]2[C@H](O)c1ccnc2ccc(OC)cc12 [QUININE] |  |  | 1.91 µM |  |  | 1.72 µM |  |  |  |  |  |  |  |
| C/C=C1/CN2[C@@H]([C@@H]3C(=O)N4c5ccccc5[C@@]56CCN7CC8=CCO[C@@H]3[C@@H]([C@H]45)[C@H]8C[C@H]76)C[C@@]34c5ccccc5N5C(=O)CC=C([C@H]1C[C@H]23)[C@H]54 [STRYCHNOGUCINE A] | 4.81 µM | 9.54 µM | 6.98 µM |  |  |  |  | 3.2 µM | 9.4 µM |  |  |  | 2.31 µM |
| O=C1C[C@@H]2OCC=C3CN4[C@@H](C5=C[C@@H]6[C@@H]7N(C5=O)c5ccccc5[C@@]75CCN7C/C(=C/CO)[C@@H]6C[C@H]75)C[C@]56c7ccccc7N1[C@H]5[C@@H]2[C@H]3C[C@H]46 [STRYCHNOGUCINE B] | 0.51 µM | 3.23 µM | 3.79 µM | 25.1 | 15.5 µM |  | 182 | 0.202 µM | 1.15 µM | > 15 µM | > 24.3 | > 176 |  |
| C/C=C1/CN2CC[C@]34c5ccccc5N5C(=O)C([C@H]6C[C@]78c9ccccc9N9C(=O)C=C[C@@H]([C@H]97)[C@H]7C[C@@H]8N6C/C7=C/C)=C[C@H]([C@H]53)[C@H]1C[C@H]24 [SUNGUCINE] |  |  | 26.3 µM | 0.8 | 6 µM | 33.1 µM | 0.6 |  |  | 6.2 µM | 0.8 | 0.6 |  |
| C/C=C1/CN2CCc3c([nH]c4ccccc34)[C@@H]2C[C@@H]1Cc1nccc2c1[nH]c1ccccc12 [USAMBARENSINE] |  |  |  | 3.1 | 4.62 µM |  | 7.8 |  |  | 9.7 µM | 14.8 | 36.6 |  |
